In the assay the target is Probable G-protein coupled receptor 34 (Mus musculus, UniProt Q9R1K6). As to the kind of experiment: Agonist activity at mouse GPR34 expressed in HEK293 cells co-transfected with AP-TGFalpha/chimeric Galphaq/i1 assessed as induction of ectodomain shedding of membrane bound AP-TGFalpha after 1 hr. An outline of the steps:
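HEK293A cells transiently co-transfected with AP-TGFα, chimeric Gαq/i1 and GPR34 (human for line 1, mouse for line 3) or empty vector (mock). After 24 h, cells were suspended in HBSS with 5 mM HEPES pH 7.4 and preincubated 30 min with 10 μM (final) Ki16425. Compounds in HBSS with 0.01% fatty acid-free BSA were added for 1 h at 37 °C. AP activity in medium and on cells was read as OD405 with p-NPP after 1 h at room temperature.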

Structures are written as SMILES.

Consider six compounds from BindingDB's records for doi:10.1021/acs.jmedchem.7b00693 (The University of Tokyo, 2017).

Usually EC50 stands for the concentration at which the effect is half-maximal.

Sequence of Probable G-protein coupled receptor 34 (Q9R1K6 whole entry, the tested form may be a part): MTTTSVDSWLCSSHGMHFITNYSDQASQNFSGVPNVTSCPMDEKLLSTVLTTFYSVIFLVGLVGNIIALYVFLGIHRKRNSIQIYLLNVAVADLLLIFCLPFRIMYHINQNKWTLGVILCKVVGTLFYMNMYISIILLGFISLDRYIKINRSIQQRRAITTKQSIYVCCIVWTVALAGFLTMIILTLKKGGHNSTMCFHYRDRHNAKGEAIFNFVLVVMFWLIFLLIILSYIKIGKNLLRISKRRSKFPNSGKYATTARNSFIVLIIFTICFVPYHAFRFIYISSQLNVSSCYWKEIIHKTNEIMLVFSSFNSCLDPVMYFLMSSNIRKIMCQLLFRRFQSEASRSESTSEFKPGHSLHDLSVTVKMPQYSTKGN

For `CC(C)(C)c1ccccc1Oc1cccc(COc2ccccc2CCC(=O)OCCCOP(=O)(O)OC[C@H](N)C(=O)O)c1`, the EC50 was over 3.16 µM.

As to `CCCCCCOc1cccc(COc2ccccc2CCC(=O)OCCCOP(=O)(O)OC[C@H](N)C(=O)O)c1`, the EC50 is over 3.16 µM.

Consider `CCCCCCCC/C=C\CCCCCCCC(=O)OCCCOP(=O)(O)OC[C@H](N)C(=O)O`, for which the EC50 was over 3.16 µM.

As for `CCCCCCOCC#CCOc1ccccc1CCC(=O)OCCCOP(=O)(O)OC[C@H](N)C(=O)O`, the EC50 is over 3.16 µM.

Turning to `N[C@@H](COP(=O)(O)OCCCOC(=O)CCc1ccccc1OCc1cccc(OCc2ccccc2)c1)C(=O)O`, the concentration giving a half-maximal response (EC50) is over 3.16 µM.

Consider `N[C@@H](COP(=O)(O)OCCCOC(=O)CCc1ccccc1OCc1cccc(-c2ccccc2)c1)C(=O)O`, for which the EC50 was over 3.16 µM.
